Test results as given in ChEMBL document CHEMBL3124905, “Isothiocoumarin-3-carboxylic acid derivatives: synthesis, anticancer and antitrypanosomal activity evaluation” (Eur J Med Chem, 2014).
Values belong to the compound of their own block, whether it stands above or below them. Active and inactive are the calls of the source. The calls are words filed in the database; no cut-off is given here.

What was measured:
Assay type in all cases: functional
[1] = tested on: Trypanosoma brucei brucei; assay: Antitrypanosomal activity against bloodstream form of Trypanosoma brucei brucei strain 90-13 assessed as inhibition of parasite growth at 10 ug/ml after 72 hrs by resazurin reduction test; conditions: strain 90-13, 72 h
Method in brief: (§1)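 Trypanosoma brucei brucei 90-13 bloodstream forms, grown in HMI9 with 10% FCS at 37 °C under 5% CO2. Log-phase parasites were seeded at 10^5 cells/mL with or without inhibitor, with stocks prepared in DMSO. After 72 h, resazurin was added and fluorescence was read at 530/590 nm after a further 4 h. Percent growth inhibition was calculated versus drug-free parasites, with DMSO as control.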

[2] = tested on: Trypanosoma brucei brucei; assay: Antitrypanosomal activity against bloodstream form of Trypanosoma brucei brucei strain 90-13 assessed as inhibition of parasite growth at 1 ug/ml after 72 hrs by resazurin reduction test; conditions: strain 90-13, 72 h; method in brief: as §1
NCI-H460 [3] = assay: Anticancer activity against human NCI-H460 cells assessed as cell growth at 100 uM after 48 hrs by SRB assay; conditions: NCI-H460, 48 h, read-out: Activity
Method in brief: (§2)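 NCI one-dose primary screen on a three-line panel (breast MCF7, lung NCI-H460, CNS SF-268). Cells were inoculated and preincubated 24–48 h, then exposed to a single concentration of 10−4 M for 48 h. The endpoint was sulforhodamine B protein staining, and results are expressed as percent growth relative to untreated control cells. Negative values denote cytotoxicity.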

MCF7 = assay: Anticancer activity against human MCF7 cells assessed as cell growth at 100 uM after 48 hrs by SRB assay; conditions: MCF7, 48 h, read-out: Activity; method in brief: as §2
SF-268 = assay: Anticancer activity against human SF268 cells assessed as cell growth at 100 uM after 48 hrs by SRB assay; conditions: SF-268, 48 h, read-out: Activity; method in brief: as §2
CCRF-CEM = assay: Growth inhibition of human CCRF-CEM cells after 48 hrs by SRB assay
Method in brief: (§3)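 NCI five-dose assay against the ~60-cell-line panel (nine cancer types). Tenfold dilutions from 10−4 to 10−8 M were used with continuous 48-h exposure and SRB absorbance readout. Percent growth was computed from time-zero, control and treated absorbances. GI50 is the concentration giving 50% lower net protein increase than controls. Values not reached are reported as beyond the tested range.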

[4] = (§4) Growth inhibition of human HOP92 cells after 48 hrs by SRB assay; conditions: HOP-92, 48 h; for TGI: read-out: pTGI (converted); method in brief: as §3
MDA-MB-435 = assay: Growth inhibition of human MDA-MB-435 cells after 48 hrs by SRB assay; method in brief: as §3
SR = assay: Growth inhibition of human SR cells after 48 hrs by SRB assay
Method in brief: (§5)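 NCI ~60-cell-line five-dose screen. Cells were preincubated 24-48 h, then given compound at 10-fold dilutions from 10^-4 to 10^-8 M with 48 h continuous exposure. SRB protein stain was read by absorbance at time zero, in untreated control and with drug. GI50 was derived from [(Ti-Tz)/(C-Tz)]x100=50, TGI from Ti=Tz, and LC50 from [(Ti-Tz)/Tz]x100=-50.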

KM12 = assay: Growth inhibition of human KM12 cells after 48 hrs by SRB assay; method in brief: as §3
OVCAR-3 = assay: Growth inhibition of human OVCAR3 cells after 48 hrs by SRB assay; method in brief: as §3
NCI/ADR-RES = assay: Growth inhibition of human NCI/ADR-RES cells after 48 hrs by SRB assay; method in brief: as §3
UACC-62 = assay: Growth inhibition of human UACC62 cells after 48 hrs by SRB assay; method in brief: as §5
SF-539 = assay: Growth inhibition of human SF539 cells after 48 hrs by SRB assay; method in brief: as §3
A549 = assay: Growth inhibition of human A549/ATCC cells after 48 hrs by SRB assay; method in brief: as §3
HCC 2998 = assay: Growth inhibition of human HCC2998 cells after 48 hrs by SRB assay; method in brief: as §3
Hs-578T = assay: Growth inhibition of human Hs 578T cells after 48 hrs by SRB assay; method in brief: as §3
U-251 = assay: Growth inhibition of human U251 cells after 48 hrs by SRB assay; method in brief: as §5
NCI-H460 [5] = assay: Growth inhibition of human NCI-H460 cells after 48 hrs by SRB assay; method in brief: as §3
CAKI-1 = assay: Growth inhibition of human CAKI-1 cells after 48 hrs by SRB assay; method in brief: as §3
UO-31 = assay: Growth inhibition of human UO31 cells after 48 hrs by SRB assay; method in brief: as §5
EKVX = assay: Growth inhibition of human EKVX cells after 48 hrs by SRB assay; method in brief: as §3
Malme-3M = assay: Growth inhibition of human MALME-3M cells after 48 hrs by SRB assay; method in brief: as §3
M14 = assay: Growth inhibition of human M14 cells after 48 hrs by SRB assay; method in brief: as §3
SK-MEL-5 = assay: Growth inhibition of human SK-MEL-5 cells after 48 hrs by SRB assay; method in brief: as §3
PC-3 = assay: Growth inhibition of human PC3 cells after 48 hrs by SRB assay; method in brief: as §3
RPMI18226 = assay: Growth inhibition of human […] cells after 48 hrs by SRB assay; method in brief: as §3
ACHN = assay: Growth inhibition of human ACHN cells after 48 hrs by SRB assay; method in brief: as §3
786-0 [6] = assay: Growth inhibition of human 786-O cells after 48 hrs by SRB assay; method in brief: as §3
RXF 393 = assay: Growth inhibition of human RXF393 cells after 48 hrs by SRB assay; method in brief: as §3
HOP69 = assay: Growth inhibition of human […] cells after 48 hrs by SRB assay; method in brief: as §3
786-0 [7] = assay: Growth inhibition of human 786-0 cells after 48 hrs by SRB assay; method in brief: as §3
NCI-H522 = assay: Growth inhibition of human NCI-H522 cells after 48 hrs by SRB assay; method in brief: as §3
SNB-75 = assay: Growth inhibition of human SNB75 cells after 48 hrs by SRB assay; method in brief: as §3
HOP-92 = assay: as §4; method in brief: as §3
HCT-116 = assay: Growth inhibition of human HCT116 cells after 48 hrs by SRB assay; method in brief: as §3
HOP-62 = assay: Growth inhibition of human HOP62 cells after 48 hrs by SRB assay; method in brief: as §3
OVCAR-8 = assay: Growth inhibition of human OVCAR8 cells after 48 hrs by SRB assay; method in brief: as §3
MOLT-4 = assay: Growth inhibition of human MOLT4 cells after 48 hrs by SRB assay; method in brief: as §3
LOX IMVI = assay: Growth inhibition of human LOXIMVI cells after 48 hrs by SRB assay; method in brief: as §3
OVCAR-4 = assay: Growth inhibition of human OVCAR4 cells after 48 hrs by SRB assay; method in brief: as §3
NCI-H23 = assay: Growth inhibition of human NCI-H23 cells after 48 hrs by SRB assay; method in brief: as §3
NCI-H322M = assay: Growth inhibition of human NCI-H322M cells after 48 hrs by SRB assay; method in brief: as §3
SF-295 = assay: Growth inhibition of human SF295 cells after 48 hrs by SRB assay; method in brief: as §3
MDA-MB-231 = assay: Growth inhibition of human MDA-MB-231/ATCC cells after 48 hrs by SRB assay; method in brief: as §3
BT-549 = assay: Growth inhibition of human BT549 cells after 48 hrs by SRB assay; method in brief: as §3
TK-10 = assay: Growth inhibition of human TK10 cells after 48 hrs by SRB assay; method in brief: as §5
SNB- = assay: Growth inhibition of human SNB cells after 48 hrs by SRB assay; method in brief: as §3
OVCAR-5 = assay: Growth inhibition of human OVCAR5 cells after 48 hrs by SRB assay; method in brief: as §3
UACC-257 = assay: Growth inhibition of human UACC257 cells after 48 hrs by SRB assay; method in brief: as §5

SMILES: CCOC(=O)c1cc2ccccc2c(=O)s1
- inhibition at 10 µg/mL [1]: -3.91%
- inhibition at 1 µg/mL [2]: 35.8%

SMILES: COc1ccc2cc(C(=O)Nc3ccc(Cl)cc3)sc(=O)c2c1OC
- inhibition at 10 µg/mL [1]: 5.99%
- growth at 100 µM (NCI-H460 [3]): 93%
- growth at 100 µM (MCF7): 80%
- growth at 100 µM (SF-268): 91%
- inhibition at 1 µg/mL [2]: 5.77%

- GI50 (CCRF-CEM): 5.62 µM
- GI50 (MDA-MB-435; MDA-MB-435, 48 h): 18.6 µM
SMILES: COc1ccc2cc(C(=O)Nc3ccc(O)cc3)sc(=O)c2c1OC
- TGI (CCRF-CEM; read-out: pTGI (converted)): > 100 µM
- GI50 [4]: 17.8 µM
- TGI [4]: 95.5 µM
- TGI (MDA-MB-435; MDA-MB-435, 48 h, read-out: pTGI (converted)): 77.6 µM
- GI50 (SR): 3.47 µM
- TGI (SR; read-out: pTGI (converted)): 42.7 µM
- GI50 (KM12; KM12, 48 h): 26.3 µM
- TGI (KM12; KM12, 48 h, read-out: pTGI): > 100 µM

SMILES: COc1ccc2cc(C(=O)Nc3cccc4ccccc34)sc(=O)c2c1OC
- inhibition at 10 µg/mL [1]: 41.2%
- GI50 [4]: 20.4 µM
- TGI [4]: 69.2 µM
- inhibition at 1 µg/mL [2]: 20.8%

- pGI50 (OVCAR-3): inactive
- pGI50 (A549): inactive
- pGI50 (HCC 2998): inactive
- pGI50 (CCRF-CEM): inactive
- pGI50 (U-251): inactive
- pGI50 (NCI-H460 [5]): inactive
- pGI50 (SK-MEL-5): inactive
- pGI50 (PC-3): inactive
- pGI50 (ACHN): inactive
- pGI50 (786-0 [6]): inactive
- pGI50 (786-0 [7]): inactive
- pGI50 (NCI-H522): inactive
- pGI50 (HCT-116): inactive
- pGI50 (OVCAR-8): inactive
- pGI50 (MOLT-4): inactive
- pGI50 (OVCAR-4): inactive
- pGI50 (NCI-H23): inactive
- pGI50 (MDA-MB-435): inactive
- pGI50 (NCI-H322M): inactive
- pGI50 (MDA-MB-231): inactive
- pGI50 (BT-549): inactive
- pGI50 (OVCAR-5): inactive
SMILES: COc1ccc2cc(C(=O)Nc3nccs3)sc(=O)c2c1OC
- pTGI (OVCAR-3): inactive
- pGI50 (NCI/ADR-RES): inactive
- pTGI (NCI/ADR-RES): inactive
- pGI50 (UACC-62): inactive
- pTGI (UACC-62): inactive
- pGI50 (SF-539): inactive
- pTGI (SF-539): inactive
- pTGI (A549): inactive
- pTGI (HCC 2998): inactive
- pTGI (CCRF-CEM): inactive
- pGI50 (Hs-578T): inactive
- pTGI (Hs-578T): inactive
- pTGI (U-251): inactive
- pTGI (NCI-H460 [5]): inactive
- pGI50 (CAKI-1): inactive
- pTGI (CAKI-1): inactive
- pGI50 (UO-31): inactive
- pTGI (UO-31): inactive
- pGI50 (EKVX): inactive
- pTGI (EKVX): inactive
- pGI50 (Malme-3M): inactive
- pTGI (Malme-3M): inactive
- growth at 100 µM (NCI-H460 [3]): 94%
- growth at 100 µM (MCF7): 95%
- pGI50 (M14): inactive
- pTGI (M14): inactive
- pTGI (SK-MEL-5): inactive
- pTGI (PC-3): inactive
- growth at 100 µM (SF-268): 98%
- pGI50 (RPMI18226): inactive
- pTGI (RPMI18226): inactive
- pTGI (ACHN): inactive
- pTGI (786-0 [6]): inactive
- pGI50 (RXF 393): inactive
- pTGI (RXF 393): inactive
- pGI50 (HOP69): inactive
- pTGI (HOP69): inactive
- pTGI (786-0 [7]): inactive
- pTGI (NCI-H522): inactive
- pGI50 (SNB-75): inactive
- pTGI (SNB-75): inactive
- pGI50 (HOP-92): inactive
- pTGI (HOP-92): inactive
- pTGI (HCT-116): inactive
- pGI50 (HOP-62): inactive
- pTGI (HOP-62): inactive
- pTGI (OVCAR-8): inactive
- pTGI (MOLT-4): inactive
- pGI50 (LOX IMVI): inactive
- pTGI (LOX IMVI): inactive
- pTGI (OVCAR-4): inactive
- pTGI (NCI-H23): inactive
- pTGI (MDA-MB-435): inactive
- pTGI (NCI-H322M): inactive
- pGI50 (SF-295): inactive
- pTGI (SF-295): inactive
- pTGI (MDA-MB-231): inactive
- pGI50 (SR): inactive
- pTGI (SR): inactive
- pTGI (BT-549): inactive
- pGI50 (TK-10): inactive
- pTGI (TK-10): inactive
- pGI50 (SNB-): inactive
- pTGI (SNB-): inactive
- pTGI (OVCAR-5): inactive
- pGI50 (UACC-257): inactive
- pTGI (UACC-257): inactive
- pGI50 (KM12): inactive
- pTGI (KM12): inactive
